Columns and labels:
[1] = biological target: T1, N-acylethanolamine-hydrolyzing acid amidase (Rattus norvegicus, UniProt Q5KTC7); assay: Inhibition of rat recombinant NAAA expressed in HEK293 cells using heptadecenoylethanolamide as substrate after 30 mins by LC/MS analysis; type: cell-based
T1 sequence (Q5KTC7 whole entry): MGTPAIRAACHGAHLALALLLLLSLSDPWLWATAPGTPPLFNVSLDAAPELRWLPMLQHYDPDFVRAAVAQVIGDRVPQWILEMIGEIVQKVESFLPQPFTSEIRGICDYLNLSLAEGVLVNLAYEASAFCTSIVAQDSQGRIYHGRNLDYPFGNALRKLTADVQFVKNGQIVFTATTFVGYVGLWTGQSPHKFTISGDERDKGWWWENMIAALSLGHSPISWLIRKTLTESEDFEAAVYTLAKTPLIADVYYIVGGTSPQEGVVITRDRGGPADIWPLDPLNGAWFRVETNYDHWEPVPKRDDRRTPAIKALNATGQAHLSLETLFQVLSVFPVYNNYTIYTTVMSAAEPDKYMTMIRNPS
Outline: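 Recombinant rat NAAA incubated 30 min at 37 °C in 50 mM sodium hydrogen phosphate buffer pH 5.0 containing 0.1% Triton X-100, 3 mM DTT and heptadecenoylethanolamide substrate (50 mM as printed). The reaction was stopped with cold methanol containing 1 nmol heptadecanoic acid. Product was measured by LC/MS with negative ESI, selected ion monitoring at m/z 267.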

[2] = Apparent Half life of the compound in 0.01 M phosphate buffer at pH 5 in presence of 3 mM DTT; conditions: read-out: t1/2(app)
Albumin = Albumin (Bos taurus, UniProt P02769); assay: Apparent half life of the compound in bovine serum albumin in phosphate-buffered saline at pH 7.4; type: ADME; conditions: cattle, read-out: t1/2(app)
Sequence of Albumin (P02769 whole entry): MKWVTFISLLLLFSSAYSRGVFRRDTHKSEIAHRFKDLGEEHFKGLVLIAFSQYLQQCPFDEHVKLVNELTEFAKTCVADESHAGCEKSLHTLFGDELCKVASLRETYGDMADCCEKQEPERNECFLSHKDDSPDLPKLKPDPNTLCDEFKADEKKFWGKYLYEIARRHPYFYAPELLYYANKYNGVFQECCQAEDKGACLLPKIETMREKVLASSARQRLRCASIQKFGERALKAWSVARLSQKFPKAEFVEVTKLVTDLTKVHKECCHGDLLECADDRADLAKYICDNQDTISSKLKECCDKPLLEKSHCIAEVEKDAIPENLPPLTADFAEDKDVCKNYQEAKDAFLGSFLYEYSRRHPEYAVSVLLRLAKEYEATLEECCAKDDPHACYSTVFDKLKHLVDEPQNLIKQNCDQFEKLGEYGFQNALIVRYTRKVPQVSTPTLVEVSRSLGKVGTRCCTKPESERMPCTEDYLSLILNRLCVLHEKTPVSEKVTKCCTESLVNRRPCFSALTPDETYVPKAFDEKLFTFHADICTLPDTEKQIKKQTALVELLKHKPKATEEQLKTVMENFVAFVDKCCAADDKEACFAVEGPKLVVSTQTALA
Outline: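 Compound incubated at 5–100 μM final (1% DMSO) at 37 °C in 20 mg/mL bovine serum albumin in PBS pH 7.4. Aliquots were quenched with 2 volumes of CH3CN, centrifuged, and analysed by RP-HPLC. Apparent t1/2 came from pseudo-first-order regression of log[compound] vs time.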

[3] = Apparent Half life of the compound in 0.01 M phosphate buffer at pH 5; type: physicochemical; conditions: read-out: t1/2(app)
Outline: (§1)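 Compound (from DMSO stock; 1% DMSO final) incubated at 1–100 μM final at 37 °C with shaking, ionic strength 0.15 M, in 0.01 M PBS pH 7.4 or 0.01 M phosphate buffer pH 5.0. Aliquots taken over time were analysed by RP-HPLC. Apparent t1/2 came from pseudo-first-order rate constants (linear regression of log[compound] vs time), reported as mean ± SD of three experiments.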

[4] = Apparent Half life of the compound in 0.01 M phosphate-buffered saline at pH 7.4; type: physicochemical; conditions: read-out: t1/2(app); outline: as §1
[5] = Apparent half life of the compound in rat plasma by HPLC analysis; type: ADME, cell-free; conditions: read-out: t1/2(app) (converted)
Outline: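 Pooled heparinized plasma from male Wistar rats was diluted to 80% (v/v) with PBS pH 7.4. Compound was added at 5–100 μM final (1% DMSO) and incubated at 37 °C with shaking. Aliquots were quenched with 2 volumes of CH3CN, centrifuged, and analysed by RP-HPLC. t1/2 came from log[compound]-vs-time regression, as mean ± SD of three experiments.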

[6] = Drug degradation in 0.01 M phosphate-buffered saline at pH 7.4 assessed as N-acylated L-serine product formation by HPLC-UV-MS analysis; type: physicochemical; conditions: buffer
Outline: (§2)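 Compound incubated at 37 °C in 0.01 M phosphate buffer pH 5.0 or 0.01 M PBS pH 7.4 (μ = 0.15 M; 1% DMSO) for up to 3 days. Degradation products were followed by RP-HPLC-UV and ESI-MS on a C18 column with acetonitrile/10 mM ammonium acetate (pH 7.0) mobile phase. Products were quantified against calibration curves of pure standards.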

[7] = Drug degradation in 0.01 M phosphate buffer at pH 5 assessed as N-acylated L-serine product formation by HPLC-UV-MS analysis; type: physicochemical; outline: as §2
[8] = Drug degradation in 0.01 M phosphate buffer at pH 5 assessed as time required for O-(2-naphthoyl)-L-serine product formation by HPLC-UV-MS analysis; type: physicochemical; outline: as §2
[9] = Drug degradation in 0.01 M phosphate-buffered saline at pH 7.4 assessed as 2-naphtholic acid product formation after 24 hrs by HPLC-UV-MS analysis; type: physicochemical; conditions: buffer, pH 7.4, 24 h; outline: as §2
[10] = Drug degradation in 0.01 M phosphate buffer at pH 5 assessed as O-(2-naphthoyl)-L-serine product formation by HPLC-UV-MS analysis; type: physicochemical; outline: as §2
[11] = Drug degradation in 0.01 M phosphate buffer at pH 5 assessed as N-(2-Naphthoyl)-L-serine product formation at > 2 hrs by HPLC-UV-MS analysis; type: physicochemical; conditions: pH 5, 2 h; outline: as §2
[12] = Drug degradation in 0.01 M phosphate-buffered saline at pH 7.4 assessed as N-(2-Naphthoyl)-L-serine product formation by HPLC-UV-MS analysis; type: physicochemical; conditions: buffer; outline: as §2
[13] = Drug degradation in 0.01 M phosphate buffer at pH 5 assessed as 2-Naphtholic acid product formation at > 2 hrs by HPLC-UV-MS analysis; type: physicochemical; conditions: pH 5, 2 h; outline: as §2
[14] = Drug degradation in 0.01 M phosphate buffer at pH 5 assessed as time required for N-(2-Naphthoyl)-L-serine product formation by HPLC-UV-MS analysis; type: physicochemical; outline: as §2
[15] = Apparent half life of the compound in 50% v/v rat plasma by HPLC analysis in presence of EDTA; type: ADME, cell-free; conditions: 50% v/v plasma, with EDTA, read-out: t1/2(app)
Outline: (§3)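 Rat or human plasma at 50% (v/v) was preincubated with BNPP, eserine, PMSF, EDTA or vehicle, then compound was added and kept at 37 °C. Aliquots taken at regular time points were quenched with 2 volumes of CH3CN, centrifuged, and analysed by RP-HPLC. Apparent t1/2 came from log[compound]-vs-time regression.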

[16] = Apparent half life of the compound in 50% v/v human plasma by HPLC analysis; type: ADME, cell-free; conditions: 50% v/v plasma, read-out: t1/2(app); outline: as §3
[17] = Apparent half life of the compound in 50% v/v human plasma by HPLC analysis in presence of PMSF; type: ADME, cell-free; conditions: 50% v/v plasma, with PMSF, read-out: t1/2(app); outline: as §3
[18] = Apparent half life of the compound in 50% v/v rat plasma by HPLC analysis in presence of eserine; type: ADME, cell-free; conditions: 50% v/v plasma, with eserine, read-out: t1/2(app); outline: as §3
[19] = Apparent half life of the compound in 50% v/v human plasma by HPLC analysis in presence of BNPP; type: ADME, cell-free; conditions: 50% v/v plasma, with BNPP, read-out: t1/2(app); outline: as §3
[20] = Apparent half life of the compound in 50% v/v rat plasma by HPLC analysis in presence of PMSF; type: ADME, cell-free; conditions: 50% v/v plasma, with PMSF, read-out: t1/2(app); outline: as §3
[21] = Apparent half life of the compound in 50% v/v rat plasma by HPLC analysis in presence of BNPP; type: ADME, cell-free; conditions: 50% v/v plasma, with BNPP, read-out: t1/2(app); outline: as §3
[22] = Apparent half life of the compound in 50% v/v human plasma by HPLC analysis in presence of EDTA; type: ADME, cell-free; conditions: 50% v/v plasma, with EDTA, read-out: t1/2(app); outline: as §3
[23] = Apparent half life of the compound in 50% v/v rat plasma by HPLC analysis; type: ADME, cell-free; conditions: 50% v/v plasma, read-out: t1/2(app); outline: as §3
[24] = Apparent half life of the compound in 50% v/v human plasma by HPLC analysis in presence of eserine; type: ADME, cell-free; conditions: 50% v/v plasma, with eserine, read-out: t1/2(app); outline: as §3

IC50 [1]	half-life [2]	half-life (Albumin)	half-life [3]	half-life [4]	half-life [5]	Drug degradation [6]	Drug degradation [7]	SMILES	also measured
4.9 µM	–	–	–	–	–	–	–	C[C@H]1OC(=O)[C@@H]1NC(=O)OC(C)(C)C	–
0.58 µM	39 min	19.6 min	43.4 min	33.7 min	< 0.167 min	–	–	CC(C)(C)OC(=O)N[C@H]1COC1=O	–
> 80 µM	149 min	121 min	217 min	143 min	0.217 min	–	–	C[C@H]1OC(=O)[C@H]1NC(=O)OC(C)(C)C	–
–	100 min	16 min	135 min	73.8 min	< 0.167 min	Active	Active	C[C@H]1OC(=O)[C@H]1NC(=O)CCc1ccccc1	–
–	19.5 min	2.7 min	23.7 min	9.8 min	< 0.167 min	Active	Active	O=C(N[C@H]1COC1=O)c1ccc(C(=O)Oc2ccccc2)cc1	–
15 µM	25.1 min	4.6 min	29.7 min	3.3 min	< 0.167 min	–	–	O=C(NCc1ccccc1)N[C@H]1COC1=O	–
10 µM	–	–	–	–	–	–	–	C[C@H]1OC(=O)[C@H]1NC(=O)OCc1ccccc1	–
–	15.9 min	< 1 min	19 min	9.8 min	< 0.167 min	Active	Active	O=C(N[C@H]1COC1=O)c1ccc2ccccc2c1	Time [8]: <= 2 hr; Drug degradation [9]: Active; Drug degradation [10]: Active; Drug degradation [11]: Active; Drug degradation [12]: Active; Drug degradation [13]: Active; Time [14]: <= 2 hr
0.22 µM	147 min	129 min	241 min	122 min	0.183 min	–	–	C[C@@H]1OC(=O)[C@@H]1NC(=O)OC(C)(C)C	half-life [15]: 0.34 min; half-life [16]: 2.99 min; half-life [17]: 11.5 min; half-life [18]: 4.19 min; half-life [19]: 4.7 min; half-life [20]: 7.13 min; half-life [21]: 3.29 min; half-life [22]: 32 min; half-life [23]: 0.53 min; half-life [24]: 13.8 min
1 µM	127 min	5.1 min	185 min	108 min	< 0.167 min	–	–	C[C@@H]1OC(=O)[C@@H]1NC(=O)OCc1ccccc1	–
0.13 µM	134 min	11.4 min	194 min	110 min	< 0.167 min	–	–	C[C@@H]1OC(=O)[C@@H]1NC(=O)OCCCCCc1ccccc1	–
> 100 µM	–	–	–	–	–	–	–	O=C(NC1CCC1=O)OCc1ccccc1 (racemic)	–
–	20.9 min	3.3 min	28.4 min	12.6 min	0.533 min	Active	Active	O=C(N[C@H]1COC1=O)c1ccc(-c2ccccc2)cc1	–
–	30.5 min	1.2 min	39.2 min	26.7 min	< 0.167 min	–	–	O=C(N[C@H]1COC1=O)OCc1ccccc1	–
49.2 µM	–	–	–	–	–	–	–	O=C(NCc1ccccc1)N[C@@H]1COC1=O	–
–	114 min	15.1 min	115 min	93.5 min	0.233 min	–	–	O=C1OCC1CCCCc1ccccc1 (centres undefined)	–
–	19 min	7 min	23.1 min	18 min	< 0.167 min	Active	Active	O=C(CCc1ccccc1)N[C@H]1COC1=O	–
0.19 µM	80.4 min	87.7 min	93.8 min	80.7 min	< 0.167 min	–	–	C[C@@H]1OC(=O)[C@H]1NC(=O)OC(C)(C)C	–
> 100 µM	–	–	–	–	–	–	–	O=C(N[C@@H](CO)C(=O)O)OCc1ccccc1	–
0.5 µM	–	–	–	–	–	–	–	CC(C)(C)OC(=O)N[C@@H]1COC1=O	–
> 100 µM	–	–	–	–	–	–	–	O=C(NC1CCC1)OCc1ccccc1 [CYCLOBUTYLCARBAMIC ACID BENZYL ESTER]	–
–	18.8 min	5.8 min	23.2 min	13.4 min	1.08 min	Active	Active	O=C(N[C@H]1COC1=O)c1ccc(OCc2ccccc2)cc1	–
–	19.1 min	< 1 min	18.1 min	8.2 min	0.483 min	Active	Active	COc1ccc2cc(C(=O)N[C@H]3COC3=O)ccc2c1	–
> 100 µM	–	–	–	–	–	–	–	O=C(N[C@H](CO)C(=O)O)OCc1ccccc1	–
–	20.9 min	3.2 min	25.1 min	12.1 min	1.25 min	Active	Active	CCOC(=O)c1ccc2cc(C(=O)N[C@H]3COC3=O)ccc2c1	–
0.7 µM	–	–	–	–	–	–	–	O=C(N[C@@H]1COC1=O)OCc1ccccc1	–
